# Only some compounds are listed: those with a hit (about 3.8% of all), similar ones and a draw of the others.
# SIRT5 inh: inhibitors of human sirtuin-5 desuccinylase | Q9NXA8 | Purified SirT5, succinyl-peptide AMC, trypsin-coupled fluorescence | inhibition, % at 15 µM | actives 1.1% (n = 330,000) | AID 652115; in the data active means inhibition above about 15%
# Target sequence (Q9NXA8 whole entry, looked up): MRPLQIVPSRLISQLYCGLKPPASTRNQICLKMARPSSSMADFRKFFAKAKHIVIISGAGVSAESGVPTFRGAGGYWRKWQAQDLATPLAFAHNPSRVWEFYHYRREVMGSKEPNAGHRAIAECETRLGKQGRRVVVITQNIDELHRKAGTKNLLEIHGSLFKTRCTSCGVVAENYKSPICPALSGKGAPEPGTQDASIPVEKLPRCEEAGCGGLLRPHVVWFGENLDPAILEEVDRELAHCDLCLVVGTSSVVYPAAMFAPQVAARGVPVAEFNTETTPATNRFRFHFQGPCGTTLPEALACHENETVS
# XiGFP reactiv: X-chromosome reactivation activator. XiGFP mouse fibroblasts, % GFP-positive cells imaging, 3 d; cells co-treated with 5-aza-dC sensitizer; scaled so ellipticine positive control = 100%. activation, % at 7.58 µM. actives 0.055% (n = 360,000). AID 743238;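 active means mean normalized replicate activation at least 10% and every replicate at or above 10%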;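 further: 0% = median of on-plate neutral control wells and 100% = ellipticine 6 µM median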
#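 System: 68-5-11 XiGFP fibroblast line; Timing: 3 days compound exposure; Compound dosing: one concentration, pinned; Benchmarks: positive control ellipticine, 6 µM final; Buffer or medium: DMEM containing 5-aza-dC.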
# FN deposition inh: fibronectin deposition inhibition; AID 743247; actives 0.086% (n = 350,000); AH1F fibroblasts, Alexa488-fibronectin deposition fluorescence, overnight; inhibition, % at 12.6 µM;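 active means mean inhibition across replicates of 30% or more, regardless of how many single replicates reach that level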;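 further: positive control wells lacked labelled fibronectin entirely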
#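 material = AH1F fibroblast monolayer depositing Alexa488-labelled fibronectin into matrix | amount = 10000 AH1F cells/well | buffer or medium = DMEM plus 2% serum, read in PBS | incubation = 1 h cell adhesion before compound, then overnight fibronectin incubation | detection = fluorescence at 485 nm excitation, 525 nm emission | evaluation = percent inhibition as loss of matrix-bound fibronectin fluorescence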
# ARNT-TACC3 inh: disrupts binding between human ARNT and TACC3; Q9Y6A5; AlphaScreen His-ARNT PAS-B/GST-TACC3 binding, luminescence; TACC3 fragment carries E629A point mutation; inhibition, % at 9.99 µM; actives 0.66% (n = 390,000); AID 623870;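 active means mean inhibition of replicates at least 50% and at least half of replicates each reaching 50%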;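 further: 0% = complete ARNT plus TACC3 wells and 100% = ARNT alone without TACC3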
# DENV2 CPE: inhibitors of DENV2 cytopathic effect; AID 651640; DENV2-infected cells, cytopathic effect rescue, plate reader; CPE inhibition, % at 9.99 µM; actives 1.7% (n = 350,000); in the data active means CPE inhibition above about 20%, passing the limit was not always enough; tested in BHK-21 cells;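 further: 0% = median of neutral control wells and 100% = median of positive control wells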
# FGF22 binding-1: FGF22 (human) thermal shift binding; recombinant FGF22 thermal shift, SYPRO orange fluorescence; percent of sucrose octasulfate shift, DMSO zero; activity (Tm shift, normalised), % at 9.99 µM; actives 1.5% (n = 340,000);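 active means mean Tm shift, scaled 0 neutral to 100 positive control, at about 1.3% or above, every replicate too, limit read from the data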
# FGF22 binding-2: FGF22 (human) binding in thermal shift. thermal shift activity, °C (ΔTm) at 38 µM. shares compounds with FGF22 binding-1. AID 720646. recombinant FGF22 thermal shift, SYPRO orange fluorescence. actives 2% (n = 1,000);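 active means fitted rise in melting shift crosses a set limit at or below the top valid dose tested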
# FGF22 TSA DP: FGF22 (human) binding by thermal shift. shares compounds with FGF22 binding-1. Thermal shift assay, SYPRO orange, melting temperature shift. Tm shift (activity), % at 38 µM. 50 tested, under 10 active. AID 743017;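 active means compounds whose fitted dose curve of melting temperature shift rises past a set threshold within the tested doses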
# SYPRO no-protein: shows thermal shift signal without protein, FGF22 counter-screen. shares compounds with FGF22 binding-1. compound-only SYPRO orange thermal shift counter-screen, no protein. AC50, µM (series often up to 38 µM). actives 2% (n = 1,000). AID 743019;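 active means rising signal whose fitted curve reaches the 0.54 level within the top valid dose, showing a melting point, actives reach about 13 µM in these data; inactive means the rest, including activity in the opposite direction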; further: value is where the raw curve crosses a fixed level and not half-maximal
# Active calls of the source: *; i = inactive; ? = inconclusive; . = not tested or not shown; [ ] = remark or other dose.
SMILES,SIRT5 inh,XiGFP reactiv,FN deposition inh,ARNT-TACC3 inh,DENV2 CPE,FGF22 binding-1,FGF22 binding-2,SYPRO no-protein,others
Cc1cc(C)n(-c2ccc(C(=O)Nc3ccc(S(=O)(=O)N(C)C)cc3)cc2)n1,3,0,-3,-2,12,1.5*,-0.24,i,
CNC[C@H]1OCc2ccccc2-c2c(n(C)c3ccccc23)C(=O)N([C@@H](C)CO)C[C@@H]1C,.,0,-21,.,.,.,.,.,
CCCNC(=O)Nc1ccc2c(c1)OC[C@H](C)N(Cc1ccncc1)C[C@H](C)[C@@H](OC)CN(C)C2=O,0,0,2,-8,-3,0,.,.,
COc1ccc(NC(=O)CN(C)C(=O)c2cn(-c3ccccc3)nc2-c2cccnc2)cc1,4,1,1,.,?,2.4*,0.22,i,
Cc1ccc(N=C2NC(=O)/C(=C/c3cccnc3)S2)c(C)c1,2,0,-1,9,6,0,.,.,
COc1ccccc1CN1C[C@@H](C)[C@H](OC)CN(C)C(=O)c2cc(NC(C)=O)ccc2OC[C@@H]1C,-1,0,28,4,3,0,.,.,
CCN(CCn1cccn1)C(=O)CCc1nnc(Cc2c[nH]c3ccccc23)o1,-4,0,-11,-3,-2,12*,0.23,i,
COc1ccc2nc(NC(=O)CCn3cccc3)sc2c1,.,.,.,-1,.,.,.,.,
Cc1noc(C)c1S(=O)(=O)Nc1ccc2c(c1)C(=O)N([C@@H](C)CO)C[C@H](C)[C@@H](CN(C)C(=O)Nc1ccccc1)OCCCC[C@@H](C)O2,-4,0,-4,-2,-12,0,.,.,
C[C@H](CO)N1C[C@H](C)[C@@H](CN(C)Cc2ccccn2)Oc2ncc(C#CC(C)(C)O)cc2C1=O,-1,0,.,4,-1,0,.,.,
COc1ccc(NS(=O)(=O)c2ccc(Cl)c(N)c2)cc1Br,-2,1,-1,7,-4,1.3*,-0.06,i,
O=C(N[C@H]1CC[C@@H](CCNS(=O)(=O)c2ccc(F)cc2)O[C@H]1CO)C1CCCC1,0,0,.,-4,21*,9.7*,0.12[42 µM],i,
